The values below come from PubChem BioAssay.

The source made the active and inactive calls.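 How the source made its calls, unless noted: active means inhibition above 20% together with a positive visual image hit; inconclusive means visual image hit but inhibition not above 20%; inactive means no visual image hit.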

Test [1] in a line: inhibitors of TNFa-induced NFkB p65 translocation, primary screen, imaging, HUVEC, MLSMR starter and 10KST1 sets (AID 438).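 Further: compound added about 3h40 before a 20 min TNFalpha stimulation.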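 On inhibition: signal is the nuclear over cytoplasmic p65 intensity ratio per well.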 Conditions: HUVEC TNFa-induced p65 nuclear translocation; cell count: measured here: nuclei count (cytotoxicity indicator), at 2.08 µM; inhibition: at 2 µM, stronger effect = higher value, 0% TNFa-plus-vehicle, 100% no-TNFa wells.
The nature of test [2]: inhibitors of E-selectin induction by TNFa, primary screen, imaging, HUVEC, immunofluorescence, MLSMR starter and 10KST1 sets (AID 487;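 active means visually confirmed hit in the image check and inhibition above 20%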;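 on inhibition: signal is fraction of cell area covered by stained E-selectin grains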;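 on nuclei count: 100% = median nuclei count of all wells on the same plate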). The note with it: HUVEC TNFalpha-induced E-selectin immunofluorescence imaging, at 2 µM; inhibition: stronger effect = higher value; nuclei count: measured here: cell number, toxicity.
Test [3] is described as follows: DUSP6 inhibitors restoring Erk phosphorylation by chemical complementation, primary imaging in DUSP6-transfected HeLa (AID 609;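 active means compounds giving at least 50% inhibition in the cell-based MKP-3 phosphatase rescue imaging test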;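 on inhibition: phospho-Erk level distribution per well compared with pooled transfected vehicle control wells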). Conditions: HeLa MKP-3 transfected, phospho-Erk imaging KS statistic, at 10 µM, cells stimulated with TPA for 15 min.
Test [4] has as its target Dual specificity protein phosphatase 6 (Homo sapiens) (UniProt Q16828). Described as above. The note with it: HeLa MKP-3 transfected, phospho-Erk imaging KS statistic; at 10 µM; stronger effect = higher value; cells stimulated with TPA for 15 min.
Test [5] addresses Voltage-gated potassium channel subunit beta-2 (Rattus norvegicus) (UniProt P62483). The test is described as follows: KvBeta enzyme negative modulators, primary screen, biochemical, NADPH fluorescence (AID 622;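 active means fluorescence slope higher than the sample average by over 3 SD, cut at about -0.22 in these data, passing the limit was not always enough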;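 further: slope of raw intensity against log time taken from 70 to 1610 s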). Conditions: recombinant KvBeta, 4-cyanobenzaldehyde reduction, at 10 µM, stronger effect = higher value.
Test [6] has the same target. The test is described as follows: KvBeta positive modulators, primary screen, biochemical, NADPH fluorescence (AID 623;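 active means NADPH fluorescence slope more negative than the mean of all samples by about 3 SD, 99.7% confidence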;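 further: fluorescence intensity change per second fitted from 20 to 320 s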). Conditions: Recombinant KvBeta, NADPH fluorescence decrease slope, 10 min; at 10 µM; stronger effect = lower value.
Test [7] deals with Muscarinic acetylcholine receptor M4 (Homo sapiens) (UniProt P08173). Description: compounds altering M4/GIRK thallium flux, either direction, primary screen, M4 allosteric agonist project, cell-based, HEK293 M4/GIRK, BTC-AM (AID 625;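 active means fluorescence slope after compound addition differing from the mean of all tested samples at 99.7% confidence, mostly higher but some lower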;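 further: thallium influx through GIRK channels coupled to M4 in HEK293 cells with BTC-AM dye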). Conditions: at 10 µM, actives lie on both sides. Summed up: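 Material: HEK293 cells with M4 receptor and GIRK channels; Times: cells overnight at 37 °C, BTC-AM loading 1 h, reads 2 min total; Technique: kinetic BTC-AM fluorescence sampled at 1 Hz, 10 s pre-addition baseline; Read-out basis: slope over 15–24 s of trace normalized to starting intensity; Controls: carbachol positive, DMSO negative.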

Test [8] is described as follows: inhibitors of larval lipid processing in zebrafish, primary screen, whole organism, PED6 fluorescence, gall bladder and intestine (AID 686;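 active means a full or partial loss of lipid-probe fluorescence in the fish gall bladder, intestine or both, judged by eye; inactive means no fluorescence loss, or compound toxic to the fish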;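 further: larvae 5 to 7 days old with five fish per well; signal comes from phospholipase A2 cleavage of quenched PED6 carried via bile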). The note with it: Zebrafish larvae PED6 lipid processing, fluorescence scoring; screened at 20 µM (by protocol). Summed up: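 Incubation: overnight exposure of larvae to compound plus PED6 / Test system: live zebrafish larvae aged 5-7 days, whole organism / Amount: 5 larvae per well / Read-out basis: visual per-well fluorescence inhibition score / Signal: visual fluorescence microscopy scoring of gall bladder, gut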

Test [9] is described as follows: inhibitors of Chlamydomonas gravitaxis, primary screen, whole organism, Chlamydomonas reinhardtii, WT vs cilia-less mutant, absorbance, 96-well (AID 463189;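 active means inhibition at or above 50% relative to wild type and mutant plate controls; inactive means inhibition below 50%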;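 further: 0% = wild type cc124 cells in DMSO and 100% = ciliumless bld1 mutant cells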). Conditions: OD600 absorbance, 2 days, at 10 µM, stronger effect = higher value.
The mark [10] stands for this setting: measured here: cell density z-score.
Where [11] appears, read: measured here: nuclear c-Myc green intensity z-score.
Where [12] appears, read: measured here: nuclear pErk red intensity z-score, stronger effect = higher value.

Sequence of Dual specificity protein phosphatase 6 (Homo sapiens) (Q16828 whole entry, looked up): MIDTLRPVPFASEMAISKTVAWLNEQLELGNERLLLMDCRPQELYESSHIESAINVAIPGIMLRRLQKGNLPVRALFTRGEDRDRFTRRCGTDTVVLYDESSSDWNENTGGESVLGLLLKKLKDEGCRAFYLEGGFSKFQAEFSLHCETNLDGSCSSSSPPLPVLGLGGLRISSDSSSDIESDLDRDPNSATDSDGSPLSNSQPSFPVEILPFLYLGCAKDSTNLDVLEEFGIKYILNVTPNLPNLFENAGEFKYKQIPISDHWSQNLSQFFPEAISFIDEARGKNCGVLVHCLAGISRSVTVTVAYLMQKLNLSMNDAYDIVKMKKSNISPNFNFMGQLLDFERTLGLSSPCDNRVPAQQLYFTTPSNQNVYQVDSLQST
Sequence of Voltage-gated potassium channel subunit beta-2 (Rattus norvegicus) (P62483 whole entry, looked up): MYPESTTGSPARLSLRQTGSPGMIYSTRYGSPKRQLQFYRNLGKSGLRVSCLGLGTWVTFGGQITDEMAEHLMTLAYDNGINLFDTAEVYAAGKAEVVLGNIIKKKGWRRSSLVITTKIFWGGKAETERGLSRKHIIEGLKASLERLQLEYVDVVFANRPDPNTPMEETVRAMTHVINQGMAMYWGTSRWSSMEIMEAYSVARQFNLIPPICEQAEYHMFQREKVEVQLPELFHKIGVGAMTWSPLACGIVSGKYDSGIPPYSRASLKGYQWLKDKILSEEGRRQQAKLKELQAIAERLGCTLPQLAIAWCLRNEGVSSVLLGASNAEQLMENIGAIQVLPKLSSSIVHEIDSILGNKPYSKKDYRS
Sequence of Muscarinic acetylcholine receptor M4 (Homo sapiens) (P08173 whole entry, looked up): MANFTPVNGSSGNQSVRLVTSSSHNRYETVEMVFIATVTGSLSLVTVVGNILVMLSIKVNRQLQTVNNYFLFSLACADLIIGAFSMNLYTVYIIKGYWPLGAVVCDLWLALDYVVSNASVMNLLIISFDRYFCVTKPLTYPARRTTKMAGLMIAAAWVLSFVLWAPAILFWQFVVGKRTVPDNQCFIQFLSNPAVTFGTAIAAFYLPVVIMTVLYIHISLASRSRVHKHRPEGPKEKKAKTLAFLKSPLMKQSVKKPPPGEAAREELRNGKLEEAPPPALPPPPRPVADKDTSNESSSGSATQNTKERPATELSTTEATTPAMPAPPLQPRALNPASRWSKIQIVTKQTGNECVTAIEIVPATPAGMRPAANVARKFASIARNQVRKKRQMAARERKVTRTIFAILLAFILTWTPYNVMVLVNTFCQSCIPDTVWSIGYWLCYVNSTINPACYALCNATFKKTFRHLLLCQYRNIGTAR

`CCOC(=O)C(C)Oc1ccc2c(C)cc(=O)oc2c1C(C)=O` (stereo not given): the cell count in test [1] is 708. The inhibition in test [1] was 3.9% (inactive); in [2], -13.3% (inactive); in [4], 1.98% (inactive); in [9], 3.24% (inactive). The compound also had a nuclei count in test [2] of 198%. Further, the z-score in [3] (setting [10]) was -0.905; in test [3] (setting [11]), 0.873; in test [3] (setting [12]), 1.56. In addition, the fluorescence slope is -0.459 (inactive) in test [5] and 0.00606 (inactive) in test [7]. The NADPH fluorescence slope in test [6] is -4.7e-05 (inactive). Further, in [8], the result was inactive.
With `Cc1cc(CC(=O)O)c(C)cc1CC(=O)O`, the cell count in [1] was 590. For the same compound, the inhibition was -9.1% (inactive) in test [1], -39.7% (inactive) in test [2], -7.67% (inactive) in test [4] and -5.83% (inactive) in test [9]. Further, the nuclei count in [2] stood at 146%. Moreover, the z-score was -0.726 in test [3] (setting [10]), 1.92 in [3] (setting [11]) and 1.23 in test [3] (setting [12]). In addition, the fluorescence slope was -0.445 (inactive) in test [5] and 0.00496 (inactive) in test [7]. Moreover, in [6], the NADPH fluorescence slope was -0.000138 (inactive). In addition, the call in [8] was inactive.
Regarding `CCCCOC(=O)CSC1=C(C#N)C(c2ccc3c(c2)OCO3)CC(=O)N1` (stereo not given), the cell count in [1] came out at 650. In addition, the inhibition is -12.5% (inactive) in [1], -163% (inactive) in test [2], 8.31% (inactive) in [4] and 4.75% (inactive) in test [9]. Moreover, the nuclei count in test [2] was 155%. The z-score in [3] (setting [10]) is 1.99; in [3] (setting [11]) it was 0.113; in test [3] (setting [12]) it was -0.175. Also, the fluorescence slope was -0.5 (inactive) in test [5] and 0.00598 (inactive) in test [7]. The NADPH fluorescence slope in test [6] is -8.3e-05 (inactive). For the same compound, the call in test [8] was inactive.
Take `CCCC1C(c2ccc(OC)cc2)C(C#N)(C#N)C2(C#N)CC1(N)NC2=O` (stereo not given): the cell count in [1] came out at 369. The inhibition was -0.7% (inactive) in test [1], -28.9% (inactive) in test [2], -2.69% (inactive) in [4] and -15.7% (inactive) in test [9]. In test [2], this compound had a nuclei count of 84.9%. For the same compound, the results for the z-score in test [3] (setting [10]), in test [3] (setting [11]) and in test [3] (setting [12]) were -2.59, 2.42 and -0.136, respectively. Moreover, the results for the fluorescence slope in test [5] and in [7] were -0.495 (inactive) and 0.00515 (inactive), respectively. For the same compound, the NADPH fluorescence slope in test [6] was 3.3e-05 (inactive). In addition, the call in test [8] was inactive.
Take `Cc1ccc(C(=O)C2=C(O)C(=O)N(CCN3CCOCC3)C2c2ccccn2)o1` (stereo not given): the cell count in [1] was 403. Also, the inhibition in test [1] is 1.7% (inactive); in test [2], -75.7% (inactive); in [4] it was -0.608% (inactive); in test [9], -7.55% (inactive). The compound also came in with a nuclei count in test [2] of 147%. For the same compound, the z-score is -0.208 in test [3] (setting [10]), -0.969 in [3] (setting [11]) and -0.257 in [3] (setting [12]). Besides, the figures for the fluorescence slope in test [5] and in test [7] were -0.474 (inactive) and 0.00402 (inactive), respectively. The NADPH fluorescence slope in test [6] is -0.0001 (inactive). Also, the compound was classed as inactive in test [8].
Turning to `COc1ccc(OC)c(C2C(C(=O)c3sc(C)nc3C)=C(O)C(=O)N2CCN2CCOCC2)c1` (stereo not given), in test [1], the cell count turned out to be 369. For the same compound, the inhibition in test [1] is 2.2% (inactive); in test [2] it was 35.1% (inactive); in test [4] it was -4.78% (inactive); in [9] it was 14.2% (inactive). In test [2], this compound gave a nuclei count of 148%. Also, the z-score in test [3] (setting [10]) was -0.927; in [3] (setting [11]), -0.477; in [3] (setting [12]), 2.22. For the same compound, the values for the fluorescence slope in test [5] and in [7] were -0.46 (inactive) and 0.00498 (inactive), respectively. Also, the NADPH fluorescence slope in [6] was -0.000134 (inactive). In addition, the outcome in test [8] was inactive.
For the compound `CC(=O)CCn1c(=O)n(CCC(C)=O)c(=O)n(CCC(C)=O)c1=O`, in test [1], the cell count came to 352. Besides, the inhibition in test [1] is -1.6% (inactive); in [2], -7% (inactive); in test [4], 5.42% (inactive); in test [9] it was -14.3% (inactive). The compound further yielded a nuclei count in test [2] of 97.7%. Besides, the results for the z-score in [3] (setting [10]), in test [3] (setting [11]) and in test [3] (setting [12]) were -1.19, 2.07 and -0.0971, respectively. In addition, the fluorescence slope in test [5] is -0.512 (inactive); in test [7], 0.00631 (inactive). In addition, the NADPH fluorescence slope in test [6] is -4.3e-05 (inactive). In addition, in [8], the compound was classed as inactive.
For `COC(=O)COc1ccc(Oc2nc(SC)nc(N(C)C)n2)nn1`, the cell count in test [1] came out at 345. Moreover, the inhibition was -16.3% (inactive) in test [1], -54.5% (inactive) in [2], -3.95% (inactive) in [4] and -8.33% (inactive) in test [9]. In addition, in [2], the nuclei count stood at 109%. In addition, the z-score was -0.468 in test [3] (setting [10]), -0.441 in test [3] (setting [11]) and -0.861 in test [3] (setting [12]). Moreover, the fluorescence slope in test [5] is -0.461 (inactive); in test [7], 0.00594 (inactive). In addition, in test [6], the NADPH fluorescence slope was -8.1e-05 (inactive). Also, in test [8], the compound was classed as inactive.
On to `CCOC(=O)c1[nH]c2ccccc2c1N=C(C)N(CC)CC`, for which the cell count in [1] was 643. Besides, the inhibition in test [1] was -7% (inactive); in test [2] it was -113% (inactive); in test [4], 11.9% (inactive); in test [9] it was -5.79% (inactive). This compound showed a nuclei count in test [2] of 160%. In addition, the z-score in [3] (setting [10]) is -1.18; in test [3] (setting [11]), 2.66; in [3] (setting [12]) it was 0.345. Also, the fluorescence slope in test [5] is -0.521 (inactive); in test [7], 0.00643 (inactive). Moreover, the NADPH fluorescence slope in [6] is -3.5e-05 (inactive). Further, the compound was classed as inactive in [8].
`COCCCn1cnc2c(c1=O)c1nc3ccccc3nc1n2CCc1ccccc1`: in test [1], the cell count worked out at 607. Moreover, the inhibition in test [1] was -6.7% (inactive); in [2] it was 10.3% (inactive); in test [4], 1.63% (inactive); in test [9] it was 12.1% (inactive). In addition, the nuclei count in test [2] was determined as 115%. Moreover, the values for the z-score in [3] (setting [10]), in test [3] (setting [11]) and in test [3] (setting [12]) were -3.3, 0.876 and 0.579, respectively. The fluorescence slope was -0.492 (inactive) in [5] and 0.00438 (inactive) in [7]. For the same compound, the NADPH fluorescence slope in test [6] is -4.8e-05 (inactive). The result in test [8] was inactive.
